Assay results reported in PubChem BioAssay AID624314 (The Scripps Research Institute Molecular Screening Center, 2012).
Active and inactive are the calls of the source.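 How the source made its calls: active means relative activity ratio above 1.25 at every tested dose; inactive means the rest.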

System: HEK293 3B-HSD promoter CAT reporter, ELISA absorbance
Test: CAT reporter under 3B-HSD promoter control – cell-based, absorbance, counter-screen for DAX1 (NR0B1) inhibitor project, late-stage follow-up (AID 624314)
Conditions: at 100 µM (top of the series)
Summary of the method: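 Test system: transfected HEK293 cells with DAX-1, SF-1, 3β-HSD2 promoter CAT; times: compound exposure 16 h at 37 °C; measured by: colorimetric enzyme immunoassay of CAT protein, absorbance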

Compound | relative activity ratio
Cn1c(=O)n(C)c2cc(C(=O)Nc3ccc4c(c3)OCO4)ccc21 | 0.34 (inactive)
Cn1c(=O)n(C)c2cc(C(=O)Nc3ccc4c(c3)OCCO4)ccc21 | 0.26 (inactive)
